In ChEMBL document CHEMBL1128478, “Structure-activity relationships of the potent combined endothelin-A/endothelin-B receptor antagonist Ac-DDip16-Leu-Asp-Ile-Ile-Trp21: development of endothelin-B receptor selective antagonists” (J Med Chem, 1995):
Numbered stars: 1 amine (or outer) side, 2 acyl side, 3 side chain; on linkers, the order of the positions; unused ones are H or OH. Square brackets hold non-standard residues; d marks the D form. Peptide text beside a SMILES is read from it. * marks the point of attachment. Diphenylacetyl = O=C(C(c1ccccc1)c1ccccc1)*; Dip = N[C@H](C(=O)O)C(c1ccccc1)c1ccccc1; CO = O=C([*:1])[*:2]; Piv = CC(C)(C)C(=O)*; Propionyl = CCC(=O)*; Bz = O=C(c1ccccc1)*; Ms = CS(=O)(=O)*

Key:
[1] = target: T1, Endothelin receptor type B (Rattus norvegicus, UniProt P21451); test: Inhibition of SRTX-6c stimulated arachidonic acid release in CHO cells expressing recombinant rat ET- B receptors
T1 sequence (P21451 whole entry): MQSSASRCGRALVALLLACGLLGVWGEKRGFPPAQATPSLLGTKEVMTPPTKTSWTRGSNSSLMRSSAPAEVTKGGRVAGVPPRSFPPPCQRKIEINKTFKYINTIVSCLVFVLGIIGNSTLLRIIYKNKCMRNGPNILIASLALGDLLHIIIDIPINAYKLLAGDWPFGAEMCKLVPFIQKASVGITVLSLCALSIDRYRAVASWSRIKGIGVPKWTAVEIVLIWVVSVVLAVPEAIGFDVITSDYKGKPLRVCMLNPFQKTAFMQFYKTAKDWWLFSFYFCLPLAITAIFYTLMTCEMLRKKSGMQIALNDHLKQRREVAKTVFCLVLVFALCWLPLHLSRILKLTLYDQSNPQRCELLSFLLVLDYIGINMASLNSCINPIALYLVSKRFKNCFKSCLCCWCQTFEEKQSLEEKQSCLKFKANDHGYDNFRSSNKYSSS

[2] = target: T1, Endothelin receptor type B; test: Binding affinity against endothelin B receptor rat cerebellar membranes.
[3] = Relative affinities against endothelin A receptor (rabbit) and endothelin B receptor (rat); design: reference not given here
[4] = Relative affinities for rat endothelin B receptor and human endothelin B receptor; design: reference not given here
[5] = target: T2, Endothelin receptor type B (Homo sapiens, UniProt P24530); test: Binding affinity measured in CHO cells stably transfected with the human endothelin B receptor; assay type: cell-based
T2 sequence (P24530 whole entry): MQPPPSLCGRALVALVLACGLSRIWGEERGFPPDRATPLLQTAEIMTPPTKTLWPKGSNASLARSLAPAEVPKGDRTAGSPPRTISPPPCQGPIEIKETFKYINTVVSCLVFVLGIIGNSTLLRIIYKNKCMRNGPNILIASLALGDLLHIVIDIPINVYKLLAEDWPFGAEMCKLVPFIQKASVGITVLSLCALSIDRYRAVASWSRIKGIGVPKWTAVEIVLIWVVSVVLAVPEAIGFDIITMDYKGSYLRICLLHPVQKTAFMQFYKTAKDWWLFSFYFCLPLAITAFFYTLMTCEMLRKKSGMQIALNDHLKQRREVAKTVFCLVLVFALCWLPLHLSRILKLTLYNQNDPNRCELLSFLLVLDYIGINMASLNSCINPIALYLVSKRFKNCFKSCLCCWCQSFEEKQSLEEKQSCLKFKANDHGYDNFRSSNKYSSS
Procedure, shortened: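 Membranes come from confluent CHO-K1 clones stably expressing human ETB, grown in DME/F12 with 10% FCS and G418 0.5 mg/mL. Specific binding fitted by nonlinear least squares. Triplicate points per IC50.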

[6] = target: T1, Endothelin receptor type B; test: Inhibition of SRTX-6c stimulated arachidonic acid release in CHO cells expressing rat ET- B receptors

IC50 [1] [µM]	IC50 [2] [µM]	Ratio [3]	Ratio [4]	IC50 [5] [µM]	IC50 [6] [µM]	Compound
1.3	0.26	2.1	–	–	–	CC[C@H](C)[C@H](NC(=O)[C@H](CC(=O)O)NC(=O)[C@H](CC(C)C)NC(=O)[C@@H](NS(C)(=O)=O)C(c1ccccc1)c1ccccc1)C(=O)N[C@H](C(=O)N[C@@H](Cc1c[nH]c2ccccc12)C(=O)O)[C@@H](C)CC (Ms-[Dip]LDIIW-OH)
–	0.06	–	17	> 1.6	–	CC[C@H](C)[C@H](NC(=O)[C@H](Cc1ccccc1)NC(=O)[C@H](CC(C)C)NC(=O)[C@@H](NC(C)=O)C(c1ccccc1)c1ccccc1)C(=O)N[C@H](C(=O)N[C@@H](Cc1c[nH]c2ccccc12)C(=O)O)[C@@H](C)CC (Ac-[Dip]LFIIW-OH)
–	0.03	210	147	4.4	0.29	CC[C@H](C)[C@H](NC(=O)[C@H](CC(=O)O)NC(=O)[C@H](CC(C)C)NC(=O)[C@@H](NC(=O)c1ccccc1)C(c1ccccc1)c1ccccc1)C(=O)N[C@H](C(=O)N[C@@H](Cc1c[nH]c2ccccc12)C(=O)O)[C@@H](C)CC (Bz-[Dip]LDIIW-OH)
–	0.019	–	95	1.8	–	CC[C@H](C)[C@H](NC(=O)[C@H](CCC(=O)O)NC(=O)[C@H](CC(C)C)NC(=O)[C@@H](NC(C)=O)C(c1ccccc1)c1ccccc1)C(=O)N[C@H](C(=O)N[C@@H](Cc1c[nH]c2ccccc12)C(=O)O)[C@@H](C)CC (Ac-[Dip]LEIIW-OH)
–	0.056	–	16	0.9	–	CC[C@H](C)[C@H](NC(=O)[C@H](Cc1ccccc1)NC(=O)[C@H](CC(=O)O)NC(=O)[C@H](CC(C)C)NC(=O)[C@@H](NC(C)=O)C(c1ccccc1)c1ccccc1)C(=O)N[C@@H](Cc1c[nH]c2ccccc12)C(=O)O (Ac-[Dip]LDFIW-OH)
–	0.26	3.8	–	–	0.22	CCC(=O)N[C@H](C(=O)N[C@@H](CC(C)C)C(=O)N[C@@H](CC(=O)O)C(=O)N[C@H](C(=O)N[C@H](C(=O)N[C@@H](Cc1c[nH]c2ccccc12)C(=O)O)[C@@H](C)CC)[C@@H](C)CC)C(c1ccccc1)c1ccccc1 (Propionyl-[Dip]LDIIW-OH)
–	0.01	–	–	0.59	–	CC[C@H](C)[C@H](NC(=O)[C@H](CC(=O)O)NC(=O)[C@H](CCCNC(=N)N)NC(=O)[C@H](NC(C)=O)C(c1ccccc1)c1ccccc1)C(=O)N[C@H](C(=O)N[C@@H](Cc1c[nH]c2ccccc12)C(=O)O)[C@@H](C)CC
–	0.14	6.1	–	–	0.02	CC[C@H](C)[C@H](NC(=O)[C@H](CC(=O)O)NC(=O)[C@H](CC(C)C)NC(=O)[C@@H](NC(=O)NC)C(c1ccccc1)c1ccccc1)C(=O)N[C@H](C(=O)N[C@@H](Cc1c[nH]c2ccccc12)C(=O)O)[C@@H](C)CC ({NHMe-CO}-[Dip]LDIIW-OH)
–	0.4	25	–	–	0.89	CC[C@H](C)[C@H](NC(=O)[C@H](CC(=O)O)NC(=O)[C@H](CC(C)C)NC(=O)[C@@H](NC(=O)C(C)(C)C)C(c1ccccc1)c1ccccc1)C(=O)N[C@H](C(=O)N[C@@H](Cc1c[nH]c2ccccc12)C(=O)O)[C@@H](C)CC (Piv-[Dip]LDIIW-OH)
–	1.3	2	–	–	9.3	CC[C@H](C)[C@H](NC(=O)[C@H](CC(=O)O)NC(=O)[C@H](CC(C)C)NC(=O)[C@@H](NC(=O)C(c1ccccc1)c1ccccc1)C(c1ccccc1)c1ccccc1)C(=O)N[C@H](C(=O)N[C@@H](Cc1c[nH]c2ccccc12)C(=O)O)[C@@H](C)CC (Diphenylacetyl-[Dip]LDIIW-OH)
–	–	–	59	–	–	CC[C@H](C)[C@H](NC(=O)[C@H](CC(=O)O)NC(=O)[C@H](CCCNC(=N)N)NC(=O)[C@@H](NC(C)=O)C(c1ccccc1)c1ccccc1)C(=O)N[C@H](C(=O)N[C@@H](Cc1c[nH]c2ccccc12)C(=O)O)[C@@H](C)CC
–	–	–	–	> 10	–	CC[C@H](C)[C@H](NC(=O)[C@H](CCCCN)NC(=O)[C@H](CC(C)C)NC(=O)C(NC(C)=O)C(c1ccccc1)c1ccccc1)C(=O)N[C@H](C(=O)N[C@@H](Cc1c[nH]c2ccccc12)C(=O)O)[C@@H](C)CC (single isomer, unassigned)
